# sPLA2-III inh – Inhibits HGIII-sPLA2 liposome hydrolysis, primary screen | Q9NZ20 | QFRET BODIPY PC-A2 liposome hydrolysis, fluorescence | 370,000 tested, 0.56% active | inhibition, % at 12.2 µM | AID 743126;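 active = inhibition above mean plus 3 SD of compounds lying within the high and low control bounds, cut at about 19% in these data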;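 note: 0% = median of test compound wells and 100% = no enzyme DMSO wells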
# PLCb3 inh – PLC-beta3 (human) inhibition, primary screen; Q01970; Purified PLC-beta3, fluorogenic substrate, fluorescence; inhibition, % at 12.2 µM; 370,000 tested, 0.18% active; in the data active = inhibition above about 11%;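 note: 0% = median of compound wells on plate and 100% = full blocker control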
# Tb MetRS inh – blocks T. brucei methionyl-tRNA synthetase activity | purified T. brucei MetRS, ATP depletion, Kinase-Glo luminescence | inhibition, % at 11.9 µM | 360,000 tested, 0.4% active | AID 624268;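 active = inhibition above a per-plate cutoff of the control wells' mean inhibition plus 3 SD, cut at about 5.5% in these data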;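 note: 0% = DMSO wells median and 100% = median of wells with control inhibitor compound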
#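 Measured by: Kinase-Glo luciferase luminescence reporting remaining unconsumed ATP. Material: purified T. brucei MetRS enzyme. Doses: 11.9 µM compound single dose, 0.9% DMSO. Medium: HEPES buffer containing pyrophosphatase, BSA, spermine, DTT. Times: 15 min preincubation, 2 h reaction, all 25 °C. Reagent: methionine, ATP and bulk E. coli tRNA.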
# PLCg1 inh – PLC-gamma1 (human) inhibition, primary screen; P19174; purified PLC-gamma1, fluorogenic substrate, fluorescence; inhibition, % at 12.2 µM; 370,000 tested, 0.84% active; AID 720700
# PLCgamma1 ctr – PLC-gamma1 inhibition, counter-screen for PLC-beta3 hits; shares compounds with PLCg1 inh; purified PLC-gamma1, fluorogenic substrate, fluorescence; inhibition, % at 12.3 µM; 3,300 tested, 3.1% active
# PLCb3 confirm – confirmation of human PLC-beta3 inhibitors; shares compounds with PLCg1 inh; purified PLC-beta3, fluorogenic substrate fluorescence; inhibition, % at 12.3 µM; 3,300 tested, 1% active; AID 743261; in the data active = inhibition above about 11%
# * hit, by the source's call; nt = not tested or not shown. Rows were chosen to be rich in hits. Some 1.9% of all compounds tested hit in one or more screens of this group. Cut-off read from the data, not from the text of the source, unless noted: active = inhibition above about 9.5%; inactive = the rest.
SMILES,sPLA2-III inh,PLCb3 inh,Tb MetRS inh,PLCg1 inh,PLCgamma1 ctr,PLCb3 confirm
COc1ccccc1-c1ccc([C@@H]2C[C@H]3[C@H](CON3C)CN2CC2CCCCC2)cc1,7,6,nt,5,nt,nt
CCOC(=O)N1CCN(C(=O)C[C@H]2C[C@@]3(C(=O)OC)C(=C[C@H](C4CCCC4)O[C@@H]3C)N(CCC3=CCCCC3)C2=O)CC1,-8,2,nt,0,nt,nt
COc1cc(C(=O)Nc2ccc(Br)cc2C(=O)c2cc(OC)c(OC)c(OC)c2)cc(OC)c1OC,1,9,-1,15*,-1,-8
O=C(OCC#CCSc1nnc(-c2ccc(F)cc2)o1)c1ccc(F)cc1,3,6,nt,10*,-8,-6
O=C(Cc1ccc(NC(=O)C2CCN(C(=O)C3CCCC3)CC2)cc1)Nc1cccc(C(=O)N2CCCC2)c1,-8,-1,nt,1,nt,nt
CC(=O)NC[C@H]1O[C@@H](n2ccc(N)nc2=O)[C@H](O)[C@@H]1O,6,9,-1,10*,-4,1
Cc1nc2sc(C(=O)NCc3ccc4c(c3)OCO4)c(N)c2c(C)c1Cl,12,-205,nt,-140,nt,nt
Cc1ccc(NC(=O)C2CCCN(S(=O)(=O)c3ccc4c(c3)oc(=O)n4C)C2)nc1 (stereo not given),-2,5,0,9.8*,-5,-2
CC(C)(N[C@@H](Cc1c[nH]c2ccccc12)C(=O)NCCCc1ccccc1)C(=O)NCc1ccccc1,-78,1,nt,-1,nt,nt
Cc1ccc(OC(=O)C2CCN(C(=O)c3ccccc3C)CC2)c(Br)c1,-16,0,0,11*,-4,-5
COc1ccc(C2CCC3(CCC(=O)N3CCO)CC2)cc1 (stereo not given),9,0,nt,-2,nt,nt
CCN(CC)C(=O)Oc1ccc(Br)cc1C(=O)Nc1ccc(F)cc1F,8,1,0,9.7*,0,-6
O=S(=O)(Nc1ccc(Br)cc1)c1cccc2cccnc12,-16,-1,0,2,nt,nt
COC(=O)C1CN(Cc2cn(Cc3ccccc3)nn2)CCS(=O)(=O)N1Cc1ccc(Cl)cc1 (stereo not given),-10,0,nt,0,nt,nt
Cc1cc(N2CCN(CC(C)(C)O)C[C@@H]2C)ccc1N1CCN(CC(C)(C)O)[C@H](C)C1,10,-2,nt,0,nt,nt
CC(OC(=O)CCCCCN=C1NS(=O)(=O)c2ccccc21)C(=O)Nc1cc(Cl)cc(Cl)c1 (stereo not given),-53,6,2,9.7*,1,0
CCC[C@H]1[C@@H](NC(=O)c2cccnc2)CC[C@@]23CCCN2C(=O)CCC[C@@H]13,7,-3,nt,3,nt,nt
Cc1ccc(S(=O)(=O)N2CCC(=O)N(CCOCc3cccc(C)c3)CC2)cc1,3,0,0,7,nt,nt
NC(N)=N/N=C/c1ccc(OCc2ccccc2)c(OCc2ccccc2)c1,-10,-4,0,12*,4,4
CCOc1ccc(Br)cc1S(=O)(=O)Nc1cccnc1,0,3,0,-2,nt,nt
CCOCCCNC(=O)/C(C#N)=C/c1ccc(Cl)c([N+](=O)[O-])c1,0,2,0,0,nt,nt
Cc1ccc(N(CC(=O)NCc2cccnc2)S(C)(=O)=O)cc1C,12,5,-1,12*,-3,1
O=C(CCC(=O)OCc1ccc(C(=O)Oc2ccc(Cl)cc2)cc1)Nc1ccccc1,-5,4,-1,7,nt,nt
COc1ccc(C(=O)OCC(=O)Nc2c(C)n(C)n(-c3ccccc3)c2=O)cc1,7,1,0,12*,-3,-4
Cc1ccc(C2=N/C(=C\N(C)C)C(=O)O2)cc1,-2,6,-1,9.6*,6,7
SMILES,sPLA2-III inh,PLCb3 inh,Tb MetRS inh,PLCg1 inh,PLCgamma1 ctr,PLCb3 confirm
COc1ccc(F)cc1S(=O)(=O)n1cc(C)nc1-c1ccccc1,6,11*,0,7,-5,-14
O=C(Nc1ccccc1C(=O)NCc1ccco1)c1ccccc1,-12,-3,0,-2,nt,nt
c1ccc(CN2CCN(c3ncnc4sccc34)CC2)cc1,0,-1,nt,5,nt,nt
COc1c(C)cc(C(=O)C2CCCN(C(=O)/C=C/c3ccccn3)C2)cc1C (stereo not given),9,11*,0,11*,-4,-5
CCSc1nc2ccccc2n1CC(=O)OC,9,7,-1,13*,-2,4
CCCOc1ccc(C2C(=O)N(C3CCCCC3)CC(=O)N2C2CC2)cc1OC (stereo not given),0,-1,1,13*,-6,-3
COCCCNCCCOc1ccc(C(C)(C)c2ccccc2)cc1,18,-2,0,2,nt,nt
CCCCNC(=O)C1CC(=O)N(C2CCCC2)C1 (stereo not given),0,0,-1,12*,-5,-3
CN(C)c1ccc(C=NC(CO)C(O)c2ccc([N+](=O)[O-])cc2)cc1 (stereo not given),2,-6,0,1,nt,nt
COc1ccc(C(=O)Nc2cc(C)nc3ccccc23)cc1OC,8,2,-1,10*,-6,-2
Cc1cc(C(=O)O[C@H]2CCC[C@]3(C(=O)N(Cc4ccccc4)c4ccccc43)[C@H]2NC(=O)CCc2ccccc2)no1,-2,0,nt,0,nt,nt
O=C(CSc1nc(=O)n(CCN2CCOCC2)c2c1CCCC2)Nc1cccc([N+](=O)[O-])c1,8,19*,0,3,-3,-2
CC(=O)NC1CC(C)(C)N(OC(C)=O)C(C)(C)C1,5,1,-1,10*,-8,-4
COc1cccc(C(=O)NNC(=O)CCN2CCN(c3ccccc3)CC2)c1,-4,13*,0,6,-2,4
COCCCNC(=O)c1oc(=O)c2ccccc2c1-c1ccc(C)cc1,-5,0,nt,-2,nt,nt
Cc1ccc(CSc2nnc(-c3cccs3)n2C)cc1,-13,3,-1,1,nt,nt
C=CCN1C(=O)[C@@H](CC(=O)N2CCCCC2)[C@]2(C(=O)OCC)CCCCC/C=C/12,2,0,nt,2,nt,nt
O=S1(=O)c2ccc(N3CC[C@H](O)C3)cc2OCCCN1C1CC1,10,-4,nt,-3,nt,nt
Cc1cc(=O)oc(C)c1C(=O)Nc1cccc2ccccc12,1,4,0,2,nt,nt
CCOC(=O)c1ccc(NC(=O)N2CCN(S(C)(=O)=O)CC2)cc1,8,4,-2,12*,-7,-3
CC(=O)c1c(C)[nH]c(C(=O)OCC(=O)NCCc2ccc(F)cc2)c1C,-8,0,1,0,nt,nt
Cc1c(C(=O)OCC(=O)c2c(N)n(CC(C)C)c(=O)n(C)c2=O)oc2ccccc12,-6,46*,0,4,-6,-4
CC(C)(C)OC(=O)C1[C@H](O)C=CC[C@H]1S(=O)c1ccccc1 (stereo not given in full),8,0,nt,-1,nt,nt

# From PubChem BioAssay
